Measurements published in ChEMBL document CHEMBL4325899, “Synthesis and photocytotoxic activity of [1,2,3]triazolo[4,5-h][1,6]naphthyridines and [1,3]oxazolo[5,4-h][1,6]naphthyridines” (Eur J Med Chem, 2019).
Calls of active or inactive are those of the source. The rule behind the calls is not given here.

Assays:
[1] = Solubility of the compound in DMSO; type: physicochemical
[2] = Dark toxicity against human A375 cells preincubated for 5 mins followed by compound washout and measured after 72 hrs by MTT assay; type: cell-based, A-375
Procedure, shortened: (§1)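 Cells were plated and allowed to attach overnight. Compounds were diluted in DMSO (0.5% final), with each concentration in triplicate, and applied for 5 min. Cells were then washed in PBS and given fresh medium. Without irradiation, cells were held 72 h at up to 50 μM. MTT (5 mg/mL stock) was added for 4 h, crystals were dissolved in SDS/HCl overnight, and absorbance was read at 540 nm. CC50 is the concentration killing 50% of cells, taken as the mean of at least three experiments.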

MCF7 [3] = experiment: Cell cycle arrest in human MCF7 cells assessed as accumulation of cells at S phase at EC50 after 24 hrs under UV-irradiation by propidium iodide staining-based flow cytometric analysis (reference value: 24.7%); type: functional
[4] = Dark toxicity against human HT-29 cells preincubated for 5 mins followed by compound washout and measured after 72 hrs by MTT assay; type: cell-based; procedure, shortened: as §1
MCF7 [5] = experiment: Cell cycle arrest in human MCF7 cells assessed as accumulation of cells at subG1 phase at EC50 after 24 hrs under UV-irradiation by propidium iodide staining-based flow cytometric analysis (reference value: 4.8%); type: functional
MCF7 [6] = experiment: Cell cycle arrest in human MCF7 cells assessed as accumulation of cells at S phase at EC75 after 24 hrs under UV-irradiation by propidium iodide staining-based flow cytometric analysis (reference value: 24.7%); type: functional
[7] = Drug localization in cytoplasm of human MCF7 cells at 2 uM measured after 30 to 60 mins by confocal microscopic analysis; type: ADME, subcellular; conditions: mcf7, 2 µM
[8] = Selectivity index, ratio of EC50 for human MCF10A cells under UV irradiation at 1.5 J/cm2 to EC50 for human MCF7 cells under UV irradiation at 1.5 J/cm2; type: toxicity; conditions: MCF10A cells versus MCF7 cells, read-out: Ratio EC50
Procedure, shortened: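 SI is the EC50 under irradiation in non-tumor MCF10A cells divided by the EC50 under irradiation in the tumor line. Both were MTT read-outs 72 h after 1.5 J/cm² at 365 nm.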

MCF7 [9] = experiment: Cell cycle arrest in human MCF7 cells assessed as accumulation of cells at G2/M phase at EC50 after 24 hrs under UV-irradiation by propidium iodide staining-based flow cytometric analysis (reference value: 26.3%); type: functional
MCF7 [10] = experiment: Induction of apoptosis in human MCF7 cells assessed as apoptotic cells at EC25 to EC75 after 4 hrs in presence of photoirradiation by Annexin V-FITC/propidium iodide staining-based flow cytometric analysis relative to control; type: functional
MCF7 [11] = experiment: Cell cycle arrest in human MCF7 cells assessed as accumulation at S phase at EC25 after 24 hrs under UV-irradiation by propidium iodide staining-based flow cytometric analysis (reference value: 24.7%); type: functional
[12] = Phototoxicity index, ratio of CC50 for human MCF10A cells to EC50 for human MCF10A cells under UV irradiation at 1.5 J/cm2; type: cell-based, MCF-10A; conditions: read-out: Ratio CC50/EC50
MCF7 [13] = experiment: Induction of apoptosis in human MCF7 cells assessed as necrotic cells at EC25 to EC75 after 4 hrs in presence of photoirradiation by Annexin V-FITC/propidium iodide staining-based flow cytometric analysis relative to control; type: functional
MCF7 [14] = experiment: Cell cycle arrest in human MCF7 cells assessed as accumulation at subG1 phase at EC25 after 24 hrs under UV-irradiation by propidium iodide staining-based flow cytometric analysis (reference value: 4.8%); type: functional
MCF7 [15] = experiment: Induction of ROS generation in human MCF7 cells at 0.5 to 2 uM preincubated for 30 mins followed by irradiation at 1.5 J/cm2 for 2 hrs by H2DCFDA probe-based fluorescence assay (reference value: 100%); type: functional
Procedure, shortened: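 MCF7 cells (3x10⁴) were plated 24 h ahead to reach 80–90% confluence. Compounds were applied for 30 min in phenol-red-free, serum-free medium, and H2DCFDA (10 µM) was added 15 min before irradiation (1.5 J/cm², ~365 nm) or no irradiation. DCF fluorescence (485/535 nm) was read 2 h after light and expressed relative to untreated controls (100%). PMA (400 nM) served as positive control; three independent experiments.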

MCF7 [16] = experiment: Induction of mitochondrial dysfunction in human MCF7 cells assessed as organelles fusion at 2 uM after 120 mins in presence of UV irradiation by Mitotracker Orange CMTM-ROS staining-based confocal microscopic analysis; type: functional, cell-based
Procedure, shortened: (§2)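 MCF7 cells (4x10⁵) were plated on glass slides for 24 h. They were then loaded with MitoTracker Orange CMTM-ROS (150 nM) for 45 min in phenol-red-free, serum-free medium, before 2 µM compound and UV photoactivation. Cells were fixed in 2% PFA 20 min or 2 h after UV and imaged confocally (ex 543 nm, em 560–620 nm). PMA (400 nM) served as ROS-inducer control.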

MCF7 [17] = experiment: Induction of lysosomal activation in human MCF7 cells assessed as late apoptotis at 2 uM after 2 hrs in presence of UV irradiation by Lysotracker Green DND 26 staining-based confocal microscopic analysis; type: functional, cell-based
Procedure, shortened: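 MCF7 cells (4x10⁵) on glass slides were loaded with LysoTracker Green DND-26 (175 nM) for 45 min in phenol-red-free, serum-free medium, before 2 µM compound with or without UV activation. Cells were fixed in 2% PFA 20 min or 2 h after UV and imaged confocally (ex 488 nm, em 500–530 nm). Controls were untreated cells with and without irradiation, and cells given PMA (400 nM).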

HT-29 = experiment: Phototoxicity against human HT-29 cells preincubated for 5 mins followed by compound washout and subsequent UV irradiation at 1.5 J/cm2 for 5 mins measured after 72 hrs by MTT assay; type: functional, cell-based; conditions: HT-29, light or radiation study
Procedure, shortened: (§3)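 Compounds were diluted in DMSO (0.5% final), applied in triplicate for 5 min, then washed out with PBS. After medium removal, cells were irradiated on ice for 5 min at 365 nm (1.5 J/cm²) and then kept 72 h at 37 °C. Viability was read by MTT at 540 nm and expressed relative to 0.5% DMSO controls given the same treatment. EC50 is the concentration killing 50%, as the mean ± SD of at least three experiments.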

[18] = Dark toxicity against human MCF10A cells preincubated for 5 mins followed by compound washout and measured after 72 hrs by MTT assay; type: cell-based, MCF-10A; procedure, shortened: as §1
MCF7 [19] = experiment: Phototoxicity against human MCF7 cells preincubated for 5 mins followed by compound washout and subsequent UV irradiation at 1.5 J/cm2 for 5 mins measured after 72 hrs by MTT assay; type: functional, cell-based; conditions: MCF7, light or radiation study; procedure, shortened: as §3
MCF7 [20] = experiment: Induction of mitochondrial dysfunction in human MCF7 cells assessed as perinuclear clustering at 2 uM after 20 mins in presence of UV irradiation by Mitotracker Orange CMTM-ROS staining-based confocal microscopic analysis; type: functional, cell-based; procedure, shortened: as §2

Q: Which solubility [1] does the source give for `COc1ccc(-c2nc3c(nc(C)c4ccc(-c5ccccc5)nc43)o2)cc1` here?
A: The solubility was “Soluble”.

Q: What about the CC50 at 72 h [2] of the same compound?
A: Its CC50 at 72 h is greater than 50000 nM.

Q: And the Activity (MCF7 [3])?
A: The Activity was 25.6%.

Q: What about the CC50 at 72 h [4] of the same compound?
A: The CC50 at 72 h was greater than 50000 nM.

Q: And the Activity (MCF7 [5])?
A: The Activity was 4.4%.

Q: What about the Activity (MCF7 [6]) of the same compound?
A: Its Activity is 26.3%.

Q: What about the Drug uptake [7] of the same compound?
A: The Drug uptake was “Active”.

Q: What about the selectivity ratio [8] of the same compound?
A: Its selectivity ratio is 86.

Q: And the Activity (MCF7 [9])?
A: Its Activity is 26.9%.

Q: What about the Activity (MCF7 [10]) of the same compound?
A: Its Activity is 34 - 50%.

Q: And the Activity (MCF7 [11])?
A: The Activity was 24.8%.

Q: What about the selectivity ratio [12] of the same compound?
A: The selectivity ratio was greater than 58.

Q: What about the Activity (MCF7 [13]) of the same compound?
A: Its Activity is 10%.

Q: What about the Activity (MCF7 [14]) of the same compound?
A: The Activity was 4.3%.

Q: And the Activity (MCF7 [15])?
A: Its Activity is 227%.

Q: What about the Activity (MCF7 [16]) of the same compound?
A: The Activity was “Active”.

Q: What about the Activity (MCF7 [17]) of the same compound?
A: Its Activity is “Active”.

Q: And the EC50 (HT-29)?
A: The EC50 was 12 nM.

Q: What about the CC50 at 72 h [18] of the same compound?
A: The CC50 at 72 h was greater than 50000 nM.

Q: What about the EC50 (MCF7 [19]) of the same compound?
A: The EC50 was 10 nM.

Q: And the Activity (MCF7 [20])?
A: The Activity was “Active”.
